Reference: ChEMBL document CHEMBL4145666, “In Search of Selectivity in Inhibition of ADAM10” (ACS Med Chem Lett, 2018)
Active and inactive are the calls of the source. The calls are words filed in the database; no cut-off is given here.

How the values were obtained:
[1] = target: Macrophage metalloelastase (Homo sapiens, UniProt P39900); experiment: Inhibition of recombinant human MMP12 catalytic domain using Mca-PLGL-DpaAR-NH2 as substrate by fluorescence spectrophotometric method
Outline: (§1)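 Enzymes and their substrates were obtained as in earlier work, and inhibition was run by a previously reported protocol. Ki values were measured in triplicate.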

[2] = target: Neutrophil collagenase (Homo sapiens, UniProt P22894); experiment: Inhibition of recombinant human MMP8 catalytic domain (Phe99 to Gln269 residues) expressed in Escherichia coli using McaKPLGL-Dpa-AR-NH2 as substrate by fluorescence spectrophotometric method; outline: as §1
[3] = target: Disintegrin and metalloproteinase domain-containing protein 17 (Homo sapiens, UniProt P78536); experiment: Inhibition of recombinant human C-terminal His6-tagged ADAM17 (Arg215 to Asn671 residues) expressed in baculovirus infected Sf21 cells using Mca-PLAQAV-Dpa-RSSSR-NH2 as substrate by fluorescence spectrophotometric method; outline: as §1
[4] = target: T1, Interstitial collagenase (Homo sapiens) (UniProt P03956); experiment: Inhibition of recombinant human MMP1 catalytic domain (Phe100 to Gln268 residues) expressed in Escherichia coli at 10 uM using McaKPLGL-Dpa-AR-NH2 as substrate by fluorescence spectrophotometric method
T1 sequence (whole entry): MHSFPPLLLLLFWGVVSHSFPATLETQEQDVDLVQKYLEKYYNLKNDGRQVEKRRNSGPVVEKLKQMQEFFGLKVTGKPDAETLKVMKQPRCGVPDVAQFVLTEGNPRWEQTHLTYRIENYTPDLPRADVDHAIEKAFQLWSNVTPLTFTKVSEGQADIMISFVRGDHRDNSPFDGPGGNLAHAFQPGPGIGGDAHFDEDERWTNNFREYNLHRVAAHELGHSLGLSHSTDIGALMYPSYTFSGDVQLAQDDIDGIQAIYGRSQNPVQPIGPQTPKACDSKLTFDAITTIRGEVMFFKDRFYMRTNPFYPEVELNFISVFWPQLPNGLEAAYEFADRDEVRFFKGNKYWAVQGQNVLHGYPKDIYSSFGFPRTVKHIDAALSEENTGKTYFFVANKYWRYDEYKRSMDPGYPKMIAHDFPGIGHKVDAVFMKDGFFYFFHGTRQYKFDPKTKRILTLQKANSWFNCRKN
Outline: (§2)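 Single inhibitor concentration of 10 μM, reported as percent inhibition. Enzymes and substrates as in earlier work, with inhibition run by a previously reported protocol.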

[5] = target: Stromelysin-1 (Homo sapiens) (UniProt P08254); experiment: Inhibition of recombinant human MMP3 catalytic domain expressed in Escherichia coli at 10 uM using MOCAc-Arg-Pro-LysPro-Val-Glu-Nva-Trp-Arg-Lys(Dnp)-NH2 as substrate by fluorescence spectrophotometric method relative to control; outline: as §2
[6] = target: T2, Matrilysin (Homo sapiens) (UniProt P09237); experiment: Inhibition of recombinant human MMP7 expressed in Escherichia coli using MOCAc-Pro-Leu-Gly-Leu-A2pr(Dnp)-Ala-Arg-NH2 as substrate at 10 uM by fluorescence spectrophotometric method; outline: as §2
T2 sequence (whole entry): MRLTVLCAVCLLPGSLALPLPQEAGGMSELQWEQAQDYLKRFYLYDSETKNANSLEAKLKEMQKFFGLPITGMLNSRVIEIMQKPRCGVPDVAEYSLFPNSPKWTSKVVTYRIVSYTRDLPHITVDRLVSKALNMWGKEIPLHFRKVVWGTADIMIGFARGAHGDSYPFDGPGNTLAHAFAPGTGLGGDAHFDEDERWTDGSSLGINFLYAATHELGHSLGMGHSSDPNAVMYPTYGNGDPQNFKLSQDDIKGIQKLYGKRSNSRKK

[7] = target: Matrix metalloproteinase-9 (Homo sapiens) (UniProt P14780); experiment: Inhibition of recombinant human MMP9 catalytic domain (Phe107 to Pro449 residues) expressed in Escherichia coli using MOCAc-Pro-Leu-Gly-Leu-A2pr(Dnp)-Ala-Arg-NH2 as substrate at 10 uM by fluorescence spectrophotometric method relative to control; outline: as §2
[8] = target: Matrix metalloproteinase-14 (Homo sapiens) (UniProt P50281); experiment: Inhibition of recombinant human MMP14 catalytic domain (89 to 265 residues) expressed in Escherichia coli using MOCAc-Pro-Leu-Gly-Leu-A2pr(Dnp)-Ala-Arg-NH2 as substrate at 10 uM by fluorescence spectrophotometric method relative to control; outline: as §2
[9] = target: T3, Disintegrin and metalloproteinase domain-containing protein 9 (Homo sapiens) (UniProt Q13443); experiment: Inhibition of recombinant human C-terminal His10-tagged ADAM9 (Ala206 to Asp697 residues) expressed in mouse cells using McaPLAQAV-Dpa-RSSSR-NH2 as substrate at 10 uM by fluorescence spectrophotometric method relative to control; outline: as §2
T3 sequence (whole entry): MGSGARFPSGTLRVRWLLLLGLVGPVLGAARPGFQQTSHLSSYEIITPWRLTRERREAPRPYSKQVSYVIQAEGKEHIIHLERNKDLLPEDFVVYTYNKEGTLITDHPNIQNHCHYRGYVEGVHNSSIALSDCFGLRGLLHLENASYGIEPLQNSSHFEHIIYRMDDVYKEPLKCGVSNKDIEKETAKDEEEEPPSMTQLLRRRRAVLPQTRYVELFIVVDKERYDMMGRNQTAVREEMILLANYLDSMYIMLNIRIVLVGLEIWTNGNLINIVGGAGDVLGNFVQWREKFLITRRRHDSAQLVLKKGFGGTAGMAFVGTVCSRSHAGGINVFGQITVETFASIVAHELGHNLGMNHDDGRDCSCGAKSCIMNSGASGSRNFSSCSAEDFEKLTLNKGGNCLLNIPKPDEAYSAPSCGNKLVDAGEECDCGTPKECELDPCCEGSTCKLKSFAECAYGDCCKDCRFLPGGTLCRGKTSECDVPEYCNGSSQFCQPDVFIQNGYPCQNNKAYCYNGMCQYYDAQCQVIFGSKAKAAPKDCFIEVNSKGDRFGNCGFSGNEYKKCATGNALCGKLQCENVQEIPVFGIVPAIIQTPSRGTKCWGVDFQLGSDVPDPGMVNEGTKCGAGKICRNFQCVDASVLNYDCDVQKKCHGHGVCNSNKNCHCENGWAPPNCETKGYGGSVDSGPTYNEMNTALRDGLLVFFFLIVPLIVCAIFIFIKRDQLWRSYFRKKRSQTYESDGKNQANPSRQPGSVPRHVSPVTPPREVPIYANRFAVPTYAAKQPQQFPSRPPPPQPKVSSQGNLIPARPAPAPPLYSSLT

[10] = target: T4, Disintegrin and metalloproteinase domain-containing protein 10 (Homo sapiens, UniProt O14672); experiment: Inhibition of recombinant human C-terminal His10-tagged ADAM10 (Thr214 to Glu672 residues) expressed in baculovirus infected Sf21 cells using McaKPLGL-Dpa-AR-NH2 as substrate by fluorescence spectrophotometric method; outline: as §1
T4 sequence (O14672 whole entry): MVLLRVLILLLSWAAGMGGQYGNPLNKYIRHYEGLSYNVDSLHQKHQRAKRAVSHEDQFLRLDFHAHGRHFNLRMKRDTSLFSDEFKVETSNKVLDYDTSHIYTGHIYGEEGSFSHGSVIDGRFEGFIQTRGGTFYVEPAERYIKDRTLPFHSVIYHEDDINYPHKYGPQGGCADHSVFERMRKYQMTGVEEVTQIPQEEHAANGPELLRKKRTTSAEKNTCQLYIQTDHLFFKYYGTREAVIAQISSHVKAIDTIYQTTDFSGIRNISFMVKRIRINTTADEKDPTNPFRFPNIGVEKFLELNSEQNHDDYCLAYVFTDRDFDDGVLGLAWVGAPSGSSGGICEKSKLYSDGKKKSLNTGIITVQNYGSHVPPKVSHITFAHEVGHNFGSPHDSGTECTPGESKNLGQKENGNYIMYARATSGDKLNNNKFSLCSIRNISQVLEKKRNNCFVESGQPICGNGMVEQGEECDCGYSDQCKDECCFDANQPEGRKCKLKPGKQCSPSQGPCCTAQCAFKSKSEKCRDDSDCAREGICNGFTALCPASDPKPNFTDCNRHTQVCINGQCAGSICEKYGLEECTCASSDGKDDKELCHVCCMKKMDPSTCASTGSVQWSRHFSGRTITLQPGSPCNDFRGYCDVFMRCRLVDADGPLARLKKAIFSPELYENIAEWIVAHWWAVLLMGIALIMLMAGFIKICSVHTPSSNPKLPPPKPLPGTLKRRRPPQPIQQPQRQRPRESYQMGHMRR

[11] = Elimination half life in CD-1 mouse brain at 10 mg/kg, ip by UPLC analysis; type: ADME, organism-based; conditions: read-out: beta t1/2
Outline: (§3)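 Male CD-1 mice, 6–7 weeks old, about 30 g, fed and watered ad libitum. Single dose of 10 mg/kg ip or 25 mg/kg sc, given as 100 μL formulation; n = 3 per time point per route. At set times, blood was taken by cardiac puncture with heparinized syringes and spun to plasma. Brains were harvested after transcardiac saline perfusion, weighed and flash-frozen. Brain levels are in pmol/mg tissue.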

[12] = Primary phase half life in CD-1 mouse brain at 10 mg/kg, ip by UPLC analysis; type: ADME, organism-based; conditions: read-out: alphat1/2; outline: as §3
[13] = system: Mus musculus; experiment: Time at which plasma concentration stays above in-vitro Ki for ADAM10 in CD-1 mouse at 10 mg/kg, ip by UPLC analysis; type: ADME, organism-based; conditions: in vivo; outline: as §3
[14] = system: Mus musculus; experiment: Time at which brain concentration stays above in-vitro Ki for ADAM10 in CD-1 mouse at 10 mg/kg, ip by UPLC analysis; type: ADME, organism-based; conditions: in vivo; outline: as §3
[15] = system: Mus musculus; experiment: Time at which brain concentration stays above in-vitro Ki for ADAM10 in CD-1 mouse at 25 mg/kg, sc by UPLC analysis; type: ADME, organism-based; conditions: in vivo; outline: as §3
[16] = AUC (0 to last) in CD-1 mouse brain assessed per mg tissue at 10 mg/kg, ip by UPLC analysis; type: ADME, organism-based; conditions: in vivo; outline: as §3
[17] = AUC (0 to infinity) in CD-1 mouse brain assessed per mg tissue at 10 mg/kg, ip by UPLC analysis; type: ADME, organism-based; design: dose 10 mg/kg, route intraperitoneal, time infinity; conditions: in vivo; outline: as §3
[18] = Ratio of AUC (0 to infinity) in brain to plasma in CD-1 mouse at 10 mg/kg, ip by UPLC analysis; type: ADME, organism-based; conditions: read-out: Ratio AUC
Outline: (§4)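 Male CD-1 mice (6–7 weeks, about 30 g) received one dose: 10 mg/kg ip or 25 mg/kg sc, with n = 3 per time point per route. At set times, plasma came from heparinized cardiac-puncture blood. Brain was taken after transcardiac saline perfusion, weighed and flash-frozen. Brain levels were in pmol/mg tissue, plasma in μM. Value is AUCbrain/AUCplasma.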

[19] = AUC (0 to last) in CD-1 mouse plasma at 10 mg/kg, ip by UPLC analysis; type: ADME, organism-based; design: dose 10 mg/kg, time 0 - last, route intraperitoneal; outline: as §3
[20] = AUC (0 to infinity) in CD-1 mouse plasma at 10 mg/kg, ip by UPLC analysis; type: ADME, organism-based; design: dose 10 mg/kg, route intraperitoneal, time infinity; outline: as §3
[21] = Primary phase half life in CD-1 mouse plasma at 10 mg/kg, ip by UPLC analysis; type: ADME, organism-based; conditions: read-out: alphat1/2; outline: as §3
[22] = Elimination half life in CD-1 mouse plasma at 10 mg/kg, ip by UPLC analysis; type: ADME, organism-based; conditions: read-out: beta t1/2; outline: as §3
[23] = AUC (0 to last) in CD-1 mouse brain assessed per mg tissue at 25 mg/kg, sc by UPLC analysis; type: ADME, organism-based; conditions: in vivo; outline: as §3
[24] = AUC (0 to infinity) in CD-1 mouse brain assessed per mg tissue at 25 mg/kg, sc by UPLC analysis; type: ADME, organism-based; design: dose 25 mg/kg, route subcutaneous, time infinity; conditions: in vivo; outline: as §3
[25] = Primary phase half life in CD-1 mouse brain at 25 mg/kg, sc by UPLC analysis; type: ADME, organism-based; conditions: read-out: alphat1/2; outline: as §3
[26] = Elimination half life in CD-1 mouse brain at 25 mg/kg, sc by UPLC analysis; type: ADME, organism-based; conditions: read-out: beta t1/2; outline: as §3
[27] = Ratio of AUC (0 to infinity) in brain to plasma in CD-1 mouse at 25 mg/kg, sc by UPLC analysis; type: ADME, organism-based; conditions: read-out: Ratio AUC; outline: as §4
[28] = AUC (0 to last) in CD-1 mouse plasma at 25 mg/kg, sc by UPLC analysis; type: ADME, organism-based; design: dose 25 mg/kg, route subcutaneous, time 0 - last; outline: as §3
[29] = AUC (0 to infinity) in CD-1 mouse plasma at 25 mg/kg, sc by UPLC analysis; type: ADME, organism-based; design: dose 25 mg/kg, route subcutaneous, time infinity; outline: as §3
[30] = Primary phase half life in CD-1 mouse plasma at 25 mg/kg, sc by UPLC analysis; type: ADME, organism-based; conditions: read-out: alphat1/2; outline: as §3
[31] = Elimination half life in CD-1 mouse plasma at 25 mg/kg, sc by UPLC analysis; type: ADME, organism-based; conditions: read-out: beta t1/2; outline: as §3

Stromelysin-1 (Homo sapiens), sequence (P08254 100-477 limits assumed): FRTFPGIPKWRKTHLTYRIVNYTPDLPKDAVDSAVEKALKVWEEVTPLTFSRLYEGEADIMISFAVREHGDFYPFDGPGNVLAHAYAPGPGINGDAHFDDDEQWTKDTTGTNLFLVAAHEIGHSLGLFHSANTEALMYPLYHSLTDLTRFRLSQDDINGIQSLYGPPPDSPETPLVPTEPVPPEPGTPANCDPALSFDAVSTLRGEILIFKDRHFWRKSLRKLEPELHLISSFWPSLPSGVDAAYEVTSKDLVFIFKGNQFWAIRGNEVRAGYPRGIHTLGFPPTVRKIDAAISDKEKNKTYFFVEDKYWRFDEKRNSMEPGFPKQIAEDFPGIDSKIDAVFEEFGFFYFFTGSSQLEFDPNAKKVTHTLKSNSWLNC
Macrophage metalloelastase, sequence (P39900 whole entry, the tested form may be a part): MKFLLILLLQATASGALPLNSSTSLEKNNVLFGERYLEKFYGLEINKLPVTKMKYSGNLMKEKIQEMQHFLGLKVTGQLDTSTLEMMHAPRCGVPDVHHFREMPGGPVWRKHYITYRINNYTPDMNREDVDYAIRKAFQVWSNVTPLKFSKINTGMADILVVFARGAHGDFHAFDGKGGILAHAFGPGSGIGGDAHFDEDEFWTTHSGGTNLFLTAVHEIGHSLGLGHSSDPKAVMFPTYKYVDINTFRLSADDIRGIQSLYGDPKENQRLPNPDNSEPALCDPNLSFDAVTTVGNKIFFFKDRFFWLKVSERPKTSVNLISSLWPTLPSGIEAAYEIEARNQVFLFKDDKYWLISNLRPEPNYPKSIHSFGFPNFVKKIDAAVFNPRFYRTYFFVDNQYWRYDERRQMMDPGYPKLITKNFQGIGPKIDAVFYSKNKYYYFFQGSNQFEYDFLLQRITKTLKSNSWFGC
Disintegrin and metalloproteinase domain-containing protein 17, sequence (P78536 whole entry, the tested form may be a part): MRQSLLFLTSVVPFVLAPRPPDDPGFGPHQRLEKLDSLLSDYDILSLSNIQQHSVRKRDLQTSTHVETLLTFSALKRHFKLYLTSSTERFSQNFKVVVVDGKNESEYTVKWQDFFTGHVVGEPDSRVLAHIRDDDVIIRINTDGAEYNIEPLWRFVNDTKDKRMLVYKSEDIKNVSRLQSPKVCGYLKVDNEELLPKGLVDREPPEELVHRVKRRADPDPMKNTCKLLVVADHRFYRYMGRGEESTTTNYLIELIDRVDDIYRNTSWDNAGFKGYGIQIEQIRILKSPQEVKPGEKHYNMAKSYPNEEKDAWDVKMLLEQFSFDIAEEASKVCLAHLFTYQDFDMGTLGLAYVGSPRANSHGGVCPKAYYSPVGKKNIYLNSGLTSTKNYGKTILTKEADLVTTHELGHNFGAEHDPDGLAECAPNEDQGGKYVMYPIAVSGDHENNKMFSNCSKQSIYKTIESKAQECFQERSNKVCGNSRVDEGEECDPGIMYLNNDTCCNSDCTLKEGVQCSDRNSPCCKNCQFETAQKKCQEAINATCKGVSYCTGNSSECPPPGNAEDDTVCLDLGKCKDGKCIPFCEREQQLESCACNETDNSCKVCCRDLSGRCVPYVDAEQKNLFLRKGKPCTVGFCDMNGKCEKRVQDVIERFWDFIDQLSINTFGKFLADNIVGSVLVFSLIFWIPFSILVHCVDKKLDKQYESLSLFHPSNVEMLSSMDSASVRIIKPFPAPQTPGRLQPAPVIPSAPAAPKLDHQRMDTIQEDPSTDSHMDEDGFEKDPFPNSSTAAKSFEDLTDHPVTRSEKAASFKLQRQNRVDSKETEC
Matrix metalloproteinase-9 (Homo sapiens), sequence (P14780 whole entry, the tested form may be a part): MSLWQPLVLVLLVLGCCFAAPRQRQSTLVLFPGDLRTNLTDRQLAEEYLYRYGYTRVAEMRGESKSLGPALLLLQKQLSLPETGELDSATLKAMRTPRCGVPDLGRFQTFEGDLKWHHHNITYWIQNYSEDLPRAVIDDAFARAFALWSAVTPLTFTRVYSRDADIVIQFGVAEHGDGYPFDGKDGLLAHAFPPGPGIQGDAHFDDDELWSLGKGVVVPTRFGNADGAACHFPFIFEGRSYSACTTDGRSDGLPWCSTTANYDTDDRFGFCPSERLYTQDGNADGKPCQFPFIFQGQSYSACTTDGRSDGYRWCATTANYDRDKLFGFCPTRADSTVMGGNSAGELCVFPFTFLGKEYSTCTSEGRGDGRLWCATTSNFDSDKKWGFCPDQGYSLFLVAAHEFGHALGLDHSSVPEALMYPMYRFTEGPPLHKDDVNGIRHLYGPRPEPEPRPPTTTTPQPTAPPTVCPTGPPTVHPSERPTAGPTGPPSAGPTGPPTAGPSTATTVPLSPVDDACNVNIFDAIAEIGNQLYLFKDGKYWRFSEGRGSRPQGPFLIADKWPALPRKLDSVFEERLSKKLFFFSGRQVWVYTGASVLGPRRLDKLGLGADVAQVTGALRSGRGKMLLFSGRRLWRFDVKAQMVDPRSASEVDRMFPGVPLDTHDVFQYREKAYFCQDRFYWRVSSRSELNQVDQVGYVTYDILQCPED
Neutrophil collagenase, sequence (P22894 whole entry, the tested form may be a part): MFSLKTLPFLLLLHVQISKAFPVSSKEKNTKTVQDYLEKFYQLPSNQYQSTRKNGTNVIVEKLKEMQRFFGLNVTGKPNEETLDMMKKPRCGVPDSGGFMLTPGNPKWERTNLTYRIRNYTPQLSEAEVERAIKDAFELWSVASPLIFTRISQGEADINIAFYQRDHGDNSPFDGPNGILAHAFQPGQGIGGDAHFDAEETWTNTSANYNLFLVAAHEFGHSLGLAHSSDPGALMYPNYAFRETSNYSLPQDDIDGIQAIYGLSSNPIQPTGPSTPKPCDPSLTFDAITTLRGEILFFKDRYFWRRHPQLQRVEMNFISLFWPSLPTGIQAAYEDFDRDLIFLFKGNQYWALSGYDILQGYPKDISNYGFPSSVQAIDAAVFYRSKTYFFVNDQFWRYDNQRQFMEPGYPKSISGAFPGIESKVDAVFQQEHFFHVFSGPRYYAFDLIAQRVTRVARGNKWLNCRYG

Ki [1]: 270 nM | Ki [2]: 8.7 µM | Ki [3]: 900 nM | inhibition [4]: inactive | inhibition [5]: 2% | inhibition [6]: inactive | inhibition [7]: 25% | inhibition [8]: 19% | inhibition [9]: 15% | Ki [10]: 73 nM | half-life [11]: 204 min | half-life [12]: 28.8 min | Time [13]: 6 h | Time [14]: 20 min | Time [15]: 100 min | AUClast [16]: 12.1 pmol·min | AUC [17]: 14 pmol·min/mg | Kp [18]: 0.0761 | AUC(0-t) [19]: 2.58 µM·h | AUC(0-inf) [20]: 3.07 µM·h | half-life [21]: 12.4 min | half-life [22]: 315 min | AUClast [23]: 51.2 pmol·min | AUC [24]: 77 pmol·min/mg | half-life [25]: 11.4 min | half-life [26]: 630 min | Kp [27]: 0.0693 | AUC(0-t) [28]: 18.4 µM·h | AUC(0-inf) [29]: 18.5 µM·h | half-life [30]: 15.4 min | half-life [31]: 158 min
SMILES: O=C(NO)[C@H]1C[C@H](OC(=O)N2CCCC2)CC[C@@H]1C(=O)N1CCC(c2ccccc2)CC1
